Measurements as given in ChEMBL document CHEMBL3244367, “Synthesis and determination of antiviral activity of the 2'(3')-O-methyl derivatives of ribavirin (1-beta-D-ribofuranosyl-1,2,4-triazole-3-carboxamide)” (1977).
In brackets after ≈: the same amount, converted by molar mass. Activity calls are given as the source filed them. The rule behind the calls is not given here.

Assays:
[1] = Inhibition of DNA synthesis in primary rabbit kidney cells assessed as inhibition of [3H]thymidine incorporation into DNA; type: functional; conditions: Oryctolagus cuniculus, read-out: ID50 (the source's name)
How it was run: (§1)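 Host-cell DNA synthesis in primary rabbit kidney cells, measured as [methyl-3H]thymidine incorporation into DNA. ID50 is the dose inhibiting thymidine incorporation by 50%. The highest concentration tested was 100 μg/mL.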

Human alphaherpesvirus 1 = assay: Antiviral activity against Herpes simplex virus 1 infected in primary rabbit kidney cells assessed as inhibition of virus-induced cytopathogenicity treated immediately after virus adsorption measured 3 days after virus infection; type: functional; conditions: Human alphaherpesvirus 1, 72 h
How it was run: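 Compound added right after virus adsorption; 100 CCID50 virus per culture. Cytopathogenicity was scored once complete in untreated infected controls. The value is the concentration giving 50% inhibition of viral cytopathogenicity.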

[2] = system: Vesicular stomatitis virus; assay: Antiviral activity against Vesicular stomatitis virus infected in primary rabbit kidney cells assessed as inhibition of virus-induced cytopathogenicity treated immediately after virus adsorption measured 2 days after virus infection; type: functional; conditions: 48 h
Coxsackievirus B4 = assay: Antiviral activity against Coxsackievirus B4 infected in human HeLa cells assessed as inhibition of virus-induced cytopathogenicity treated immediately after virus adsorption measured 2 days after virus infection; type: functional; conditions: Enterovirus B, 48 h
Poliovirus 1 = assay: Antiviral activity against Poliovirus type 1 infected in human HeLa cells assessed as inhibition of virus-induced cytopathogenicity treated immediately after virus adsorption measured 2 days after virus infection; type: functional; conditions: Enterovirus C, 48 h
kidney = assay: Inhibition of DNA synthesis in primary rabbit kidney cells assessed as inhibition of [3H]thymidine incorporation into DNA at 100 ug/mL; type: functional, cell-based; conditions: Oryctolagus cuniculus; how it was run: as §1

SMILES	IC50 [1] [µg/mL]	MIC50 (Human alphaherpesvirus 1) [µg/mL]	MIC50 [2] [µg/mL]	MIC50 (Coxsackievirus B4) [µg/mL]	MIC50 (Poliovirus 1) [µg/mL]	inhibition (kidney)
NC(=O)c1ncn([C@@H]2O[C@H](CO)[C@@H](O)[C@H]2O)n1 [RIBAVIRIN]	20 (≈ 81.9 µM)	20 (≈ 81.9 µM)	70 (≈ 287 µM)	40 (≈ 164 µM)	40 (≈ 164 µM)	
CO[C@H]1[C@@H](O)[C@H](n2cnc(C(N)=O)n2)O[C@@H]1CO		> 200	> 200	> 200	> 200	inactive
CO[C@@H]1[C@H](O)[C@@H](CO)O[C@H]1n1cnc(C(N)=O)n1		> 200	> 200	> 200	> 200	inactive
